{"source": "ChEMBL document CHEMBL1123488", "about": "“Agents for the treatment of brain edema. 2. [(2,3,9,9a-Tetrahydro-3-oxo-9a-substituted-1H-fluoren-7-yl)oxy]+ ++alkanoi c acids and some of their analogues” (J Med Chem, 1986)", "key": {"[1]": {"species": "Felis catus", "assay": "Compound was tested for inhibition of sodium ion uptake in cat cerebrocortical slices at concentration of (10e-12) M", "format": "functional"}, "[2]": {"tested_on": "Rattus norvegicus", "assay": "In vivo activity in the acceleration-deceleration head injury assay at dose of 10 mg/kg", "format": "functional", "method_in_brief": "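Cat acceleration-deceleration head injury model. Drug given intravenously 20 min after the acceleration-deceleration event, before the hypoxemia period. Animals were matched in pairs by sex and run together; one was randomly assigned to drug, the other served as control. Deaths were counted over 24 h after trauma, excluding animals dying during the procedure or hypoxemia. Mortality was compared by χ² analysis.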"}, "[3]": {"tested_on": "Felis catus", "assay": "In vivo activity in the acceleration-deceleration head injury assay at dose of 1 mg/kg; 12/25"}, "[4]": {"species": "Rattus norvegicus", "assay": "Compound was tested for inhibition of sodium ion uptake in rat cerebrocortical slices at concentration of (10e-4) M", "format": "functional"}, "[5]": {"species": "Felis catus", "assay": "Compound was tested for inhibition of chloride ion uptake in cat cerebrocortical slices at concentration of (10e-10) M", "format": "functional", "method_in_brief": "(§1)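 Slices were incubated 60 min at 22 °C in 27 mM K+ medium with 5 mM HCO3- added for the last 40 min, with the compound present throughout. Slices were then filtered off, reweighed and homogenized (10% w/v) in 1 N perchloric acid. The supernatant was assayed for electrolytes, expressed as µmol/g initial wet weight. Two-tailed t-test versus 27 K + HCO3-.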"}, "[6]": {"tested_on": "Felis catus", "assay": "In vivo activity in the acceleration-deceleration head injury assay at dose of 2.5 mg/kg; 5/21"}, "[7]": {"tested_on": "Felis catus", "assay": "In vivo activity in the acceleration-deceleration head injury assay at dose of 2.5 mg/kg; 8-19"}, "[8]": {"species": "Cavia porcellus", "assay": "Compound was tested for inhibition of sodium ion uptake in guinea pig cerebrocortical slices at concentration of (10e-8) M", "format": "functional"}, "[9]": {"species": "Rattus norvegicus", "assay": "Compound was tested for inhibition of potassium ion uptake in rat cerebrocortical slices at concentration of (10e-6) M", "format": "functional"}, "[10]": {"species": "Felis catus", "assay": "Compound was tested for inhibition of chloride ion uptake in cat cerebrocortical slices at concentration of (10e-7) M", "format": "functional", "method_in_brief": "as §1"}, "[11]": {"species": "Cavia porcellus", "assay": "Compound was tested for inhibition of HCO3- dependent swelling of guinea pig cerebrocortical slices at concentration of (10e-6) M", "format": "functional", "method_in_brief": "(§2)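 Cerebrocortical slices were weighed and incubated in Warburg flasks at 22 °C in medium of KCl 27, NaCl 100, glucose 10 and KH2PO4 1.2 mmol/L (27 mM K+ HEPES). HCO3- (5 mM) was added from the side arm for the final 40 min, and the compound was present throughout the 60 min. Swelling = (final − initial wet weight)/initial wet weight × 100. Two-tailed t-test versus 27 K + HCO3-.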"}, "[12]": {"species": "Cavia porcellus", "assay": "Compound was tested for inhibition of chloride ion uptake in guinea pig cerebrocortical slices at concentration of (10e-11) M", "format": "functional", "method_in_brief": "as §1"}, "[13]": {"species": "Rattus norvegicus", "assay": "Compound was tested for inhibition of chloride ion uptake in rat cerebrocortical slices at concentration of (10e-6) M", "format": "functional", "method_in_brief": "as §1"}, "[14]": {"species": "Cavia porcellus", "assay": "Compound was tested for inhibition of potassium ion uptake in guinea pig cerebrocortical slices at concentration of (10e-11) M", "format": "functional", "method_in_brief": "as §1"}, "[15]": {"species": "Cavia porcellus", "assay": "Compound was tested for inhibition of HCO3- dependent swelling of guinea pig cerebrocortical slices at concentration of (10e-12) M", "format": "functional", "method_in_brief": "as §2"}, "[16]": {"species": "Felis catus", "assay": "Compound was tested for inhibition of chloride ion uptake in cat cerebrocortical slices at concentration of (10e-13) M", "format": "functional", "method_in_brief": "as §1"}, "[17]": {"species": "Rattus norvegicus", "assay": "Compound was tested for inhibition of sodium ion uptake in rat cerebrocortical slices at concentration of (10e-6) M", "format": "functional"}, "[18]": {"species": "Cavia porcellus", "assay": "Compound was tested for inhibition of chloride ion uptake in guinea pig cerebrocortical slices at concentration of (10e-7) M", "format": "functional", "method_in_brief": "as §1"}, "[19]": {"species": "Cavia porcellus", "assay": "Compound was tested for inhibition of sodium ion uptake in guinea pig cerebrocortical slices at concentration of (10e-6) M", "format": "functional"}, "[20]": {"species": "Cavia porcellus", "assay": "Compound was tested for inhibition of chloride ion uptake in guinea pig cerebrocortical slices at concentration of (10e-10) M", "format": "functional", "method_in_brief": "as §1"}, "[21]": {"species": "Cavia porcellus", "assay": "Compound was tested for inhibition of potassium ion uptake in guinea pig cerebrocortical slices at concentration of (10e-9) M", "format": "functional"}, "[22]": {"species": "Rattus norvegicus", "assay": "Compound was tested for inhibition of HCO3- dependent swelling of rat cerebrocortical slices at concentration of (10e-8) M", "format": "functional", "method_in_brief": "as §2"}, "[23]": {"tested_on": "Felis catus", "assay": "In vivo activity in the acceleration-deceleration head injury assay at dose of 10 mg/kg; 6/16"}, "[24]": {"species": "Felis catus", "assay": "Compound was tested for inhibition of sodium ion uptake in cat cerebrocortical slices at concentration of (10e-10) M", "format": "functional"}, "[25]": {"species": "Cavia porcellus", "assay": "Compound was tested for inhibition of chloride ion uptake in guinea pig cerebrocortical slices at concentration of (10e-12) M", "format": "functional", "method_in_brief": "as §1"}, "[26]": {"species": "Felis catus", "assay": "Compound was tested for inhibition of HCO3- dependent swelling of cat cerebrocortical slices at concentration of (10e-7) M", "format": "functional", "method_in_brief": "as §2"}, "[27]": {"species": "Rattus norvegicus", "assay": "Compound was tested for inhibition of HCO3- dependent swelling of rat cerebrocortical slices at concentration of (10e-3) M", "format": "functional", "method_in_brief": "as §2"}, "[28]": {"species": "Cavia porcellus", "assay": "Compound was tested for inhibition of chloride ion uptake in guinea pig cerebrocortical slices at concentration of (10e-9) M", "format": "functional", "method_in_brief": "as §1"}, "[29]": {"species": "Felis catus", "assay": "Compound was tested for inhibition of K+ ion uptake in cat cerebrocortical slices at concentration of (10e-7) M", "format": "functional", "method_in_brief": "as §1"}, "[30]": {"species": "Cavia porcellus", "assay": "Compound was tested for inhibition of HCO3- dependent swelling of guinea pig cerebrocortical slices at concentration of (10e-8) M", "format": "functional", "method_in_brief": "as §2"}, "[31]": {"species": "Felis catus", "assay": "Compound was tested for inhibition of sodium ion uptake in cat cerebrocortical slices at concentration of (10e-8) M", "format": "functional"}, "[32]": {"species": "Felis catus", "assay": "Compound was tested for inhibition of HCO3- dependent swelling of cat cerebrocortical slices at concentration of (10e-9) M", "format": "functional", "method_in_brief": "as §2"}, "[33]": {"species": "Felis catus", "assay": "Compound was tested for inhibition of K+ ion uptake in cat cerebrocortical slices at concentration of (10e-8) M", "format": "functional", "method_in_brief": "as §1"}, "[34]": {"species": "Rattus norvegicus", "assay": "Compound was tested for inhibition of chloride ion uptake in rat cerebrocortical slices at concentration of (10e-3) M", "format": "functional", "method_in_brief": "as §1"}, "[35]": {"species": "Cavia porcellus", "assay": "Compound was tested for inhibition of chloride ion uptake in guinea pig cerebrocortical slices at concentration of (10e-6) M", "format": "functional", "method_in_brief": "as §1"}, "[36]": {"species": "Cavia porcellus", "assay": "Compound was tested for inhibition of sodium ion uptake in guinea pig cerebrocortical slices at concentration of (10e-11) M", "format": "functional"}, "[37]": {"species": "Cavia porcellus", "assay": "Compound was tested for inhibition of potassium ion uptake in guinea pig cerebrocortical slices at concentration of (10e-8) M", "format": "functional", "method_in_brief": "as §1"}, "[38]": {"species": "Felis catus", "assay": "Compound was tested for inhibition of HCO3- dependent swelling of cat cerebrocortical slices at concentration of (10e-10) M", "format": "functional", "method_in_brief": "as §2"}, "[39]": {"species": "Felis catus", "assay": "Compound was tested for inhibition of chloride ion uptake in cat cerebrocortical slices at concentration of (10e-9) M", "format": "functional", "method_in_brief": "as §1"}, "[40]": {"species": "Felis catus", "assay": "Compound was tested for inhibition of K+ ion uptake in cat cerebrocortical slices at concentration of (10e-12) M", "format": "functional", "method_in_brief": "as §1"}, "[41]": {"species": "Cavia porcellus", "assay": "Compound was tested for inhibition of HCO3- dependent swelling of guinea pig cerebrocortical slices at concentration of (10e-10) M", "format": "functional", "method_in_brief": "as §2"}, "[42]": {"species": "Felis catus", "assay": "Compound was tested for inhibition of K+ ion uptake in cat cerebrocortical slices at concentration of (10e-11) M", "format": "functional", "method_in_brief": "as §1"}, "[43]": {"species": "Cavia porcellus", "assay": "Compound was tested for inhibition of potassium ion uptake in guinea pig cerebrocortical slices at concentration of (10e-6) M", "format": "functional", "method_in_brief": "as §1"}}, "note": "“And” between values parts separate entries of the source, which are not always exact repeats. Identical values can stand only once.", "data": [{"compound": "CCCC12CCC(=O)C=C1c1c(cc(OCC(=O)O)c(Cl)c1Cl)C2", "note": "(single isomer, unassigned; (+))", "values": [{"measurement": "Activity", "setting": "[1]", "value": 96.4}, {"measurement": "Mortality", "setting": "[2]", "value": "37.5% and 79%"}, {"measurement": "Deaths", "setting": "[3]", "value": 12}, {"measurement": "Activity", "setting": "[4]", "value": 112.1}, {"measurement": "Activity", "setting": "[5]", "value": 91.9}, {"measurement": "Deaths", "setting": "[6]", "value": 5}, {"measurement": "Deaths", "setting": "[7]", "value": 8}, {"measurement": "Activity", "setting": "[8]", "value": 108.6}, {"measurement": "Activity", "setting": "[9]", "value": 71.9}, {"measurement": "Activity", "setting": "[10]", "value": 86.9}, {"measurement": "Swelling", "setting": "[11]", "value": 26.8, "unit": "%"}, {"measurement": "Activity", "setting": "[12]", "value": 94.8}, {"measurement": "Activity", "setting": "[13]", "value": 101.5}, {"measurement": "Activity", "setting": "[14]", "value": 88.9}, {"measurement": "Swelling", "setting": "[15]", "value": 30.9, "unit": "%"}, {"measurement": "Activity", "setting": "[16]", "value": 98.5}, {"measurement": "Activity", "setting": "[17]", "value": 127}, {"measurement": "Activity", "setting": "[18]", "value": 115.4}, {"measurement": "Activity", "setting": "[19]", "value": 115}, {"measurement": "Activity", "setting": "[20]", "value": 101.4}, {"measurement": "Activity", "setting": "[21]", "value": 95.9}, {"measurement": "Swelling", "setting": "[22]", "value": 20.9, "unit": "%"}, {"measurement": "Deaths", "setting": "[23]", "value": 6}, {"measurement": "Activity", "setting": "[24]", "value": 86.9}, {"measurement": "Activity", "setting": "[25]", "value": 100.5}, {"measurement": "Swelling", "setting": "[26]", "value": 20, "unit": "%"}, {"measurement": "Swelling", "setting": "[27]", "value": 19.1, "unit": "%"}, {"measurement": "Activity", "setting": "[28]", "value": 105.2}, {"measurement": "Activity", "setting": "[29]", "value": 83.9}, {"measurement": "Swelling", "setting": "[30]", "value": 24.4, "unit": "%"}, {"measurement": "Activity", "setting": "[31]", "value": 87.2}, {"measurement": "Swelling", "setting": "[32]", "value": 18.3, "unit": "%"}, {"measurement": "Activity", "setting": "[33]", "value": 83.8}, {"measurement": "Activity", "setting": "[34]", "value": 106.3}, {"measurement": "Activity", "setting": "[35]", "value": 103.8}, {"measurement": "Activity", "setting": "[36]", "value": 103.4}, {"measurement": "Activity", "setting": "[37]", "value": 90.8}, {"measurement": "Swelling", "setting": "[38]", "value": 19.5, "unit": "%"}, {"measurement": "Activity", "setting": "[39]", "value": 89.3}, {"measurement": "Activity", "setting": "[40]", "value": 90.9}, {"measurement": "Swelling", "setting": "[41]", "value": 26.8, "unit": "%"}, {"measurement": "Activity", "setting": "[42]", "value": 88.8}, {"measurement": "Activity", "setting": "[43]", "value": 95}]}]}
